Test [1] relates to Caenorhabditis elegans. Put plainly: Antiaging activity in Caenorhabditis elegans Bristol isolate N2 assessed as increase in lifespan at 1 uM (reference value: 15 +/- 0.85%). The test is classed as functional.
Test [2] relates to Caenorhabditis elegans. The test can be described thus: Antiaging activity in Caenorhabditis elegans Bristol isolate N2 assessed as increase in lifespan at 10 uM (reference value: 15 +/- 0.85%). The test is classed as functional.
The subject of test [3] is HLF1. Put plainly: Inhibition of H2O2-induced oxidative stress in human HLF1 cells assessed as increase in cell viability at 2 to 5 uM pretreated for 24 hrs followed by addition of 300 uM H2O2 for 2.5 hrs. It is filed as functional, cell-based.
The subject of test [4] is Caenorhabditis elegans. The test can be described thus: Antiaging activity in Caenorhabditis elegans Bristol isolate N2 assessed as increase in lifespan at 20 uM (reference value: 15 +/- 0.85%). The test is classed as functional.
The subject of test [5] is Caenorhabditis elegans. Put plainly: Antiaging activity in Caenorhabditis elegans Bristol isolate N2 assessed as lifespan. The test is classed as functional, organism-based. The method in brief:
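C. elegans N2 hermaphrodites, egg-lay synchronized, moved at L4 (80-120 per condition) onto UV-killed OP50/NGM plates carrying compound in DMSO diluted in M9, or DMSO alone; 20 °C, new plates every 2 days, exposure lifelong. Day 1 adult = t0. Scored daily for touch-provoked movement and pharyngeal pumping until death. Kaplan–Meier curves, log-rank test; repeated at least twice.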

For test [6], the system named is HLF1. Put plainly: Inhibition of H2O2-induced oxidative stress in human HLF1 cells assessed as cell viability at 5 uM pretreated for 24 hrs followed by addition of 300 uM H2O2 for 2.5 hrs. It is filed as functional, cell-based. Summed up:
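HFL-1 embryonic lung fibroblasts in DMEM/10% FBS, fed about 16 h before assay; 10⁴ cells seeded, 24 h later given compound in DMSO or DMSO alone for 24 h. Then 300 μM H2O2 for 2.5 h with compound still present, PBS wash, 5-day recovery in complete medium. Cells counted in triplicate with a Coulter counter; at least two experiments.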

For test [7], the system named is Caenorhabditis elegans. Put plainly: Antiaging activity in Caenorhabditis elegans Bristol isolate N2 assessed as lifespan at 10 uM. It is filed as functional, organism-based.

We go through seven compounds from ChEMBL document CHEMBL3352704, “Microwave-assisted synthesis of 3,5-disubstituted isoxazoles and evaluation of their anti-ageing activity” (2014).

Calls of active or inactive are those of the source. The rule behind the calls is not given here.

Regarding `Cc1c(C)c2c(c(C)c1O)C=CC(C)(COCc1cc(-c3ccc(O)cc3)no1)O2` (stereo unspecified), in test [1], the ILS (usually how much longer treated animals lived than controls) at 1 µM is 18%. Further, the ILS at 10 µM in test [2] came to 18%. The result in test [3] was Active. Also, the increase in life span (ILS) at 20 µM in test [4] was 20%.

For `COc1c(C)c(C)c2c(c1C)CCC(C)(COCc1cc(-c3ccc(O)cc3)no1)O2` (stereo unspecified), the outcome in test [5] was inactive. For the same compound, in test [6], the inhibition entry is “inactive”.

As to `OCc1cc(-c2ccc(O)cc2)no1`, the outcome in test [5] was inactive. Besides, in test [6], the inhibition result was “inactive”.

`CCCc1cc(-c2ccc(O)cc2)no1`: the result in test [5] was inactive. Besides, in test [6], the inhibition result is “inactive”.

Take `Oc1ccc(-c2cc(-c3ccccc3)on2)cc1`: the result in test [5] was inactive. The inhibition result in test [6] is “inactive”.

As to `Cc1c(C)c2c(c(C)c1O)C=CC(C)(COCc1cc(-c3ccc(F)cc3)no1)O2` (stereo unspecified), the outcome in test [5] was inactive. Besides, in test [6], the inhibition entry was “inactive”.

As for `O=c1c(O)c(-c2ccc(O)c(O)c2)oc2cc(O)cc(O)c12`, the outcome in test [7] was inactive. Also, in test [3], the outcome was Active.
